Data set [1] relates to six strains of pathogenic fungi and five strains of pathogenic bacteria. Description: MIC determination, whole panel of fungi and bacteria. It is filed as cell-based. Particulars: in words.
In data set [2] the test system is rat erythrocytes. Description: Hemolysis assay. Format: cell-based, Sprague-Dawley rats. Particulars: for concentration inducing hemolysis relative to MICs: hemolytic concentration / MIC. Put shortly:
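Sprague-Dawley rat blood was drawn from the abdominal aorta into heparin. RBCs were centrifuged, washed and made up as a 10% suspension in saline. Peptides, twofold-diluted in saline, were incubated with the RBCs at 37°C for 1 h, then spun 10 min, and supernatant A540 was read. Controls were saline (0%) and 1% Triton X-100 (100%). Hemolysis % = (Am − An)/(Ap − An) × 100.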

Data set [3] concerns mammalian cells. Nature of the data set: Cytotoxicity assay. Format: cell-based, human. Particulars: for concentration inducing cytotoxicity relative to MICs: cytotoxic concentration / MIC; for cytotoxicity: in words, MTT, HaCaTs and HUVECs, 24 h. Put shortly: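 HUVECs and HaCaTs in log phase were trypsinised, adjusted to 5 × 10^4 cells/ml, seeded and left to adhere overnight. Cells were exposed to a range of peptide concentrations (peptides in sterile water) for 24 h at 37°C, 5% CO2, with untreated wells as controls. MTT (5 mg/ml stock) was added for 4 h, the supernatant was removed, formazan was dissolved in DMSO, and A490 was read.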

In data set [4] the test system is A. baumannii GD003. Nature of the data set: Drug resistance development, serial passage. It is filed as cell-based, Acinetobacter baumannii. To be noted: A. baumannii GD003, serial passage at sub-MIC for 30 days, 96-well plates. Put shortly:
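A. baumannii GD003 was activated in liquid culture and grown 12 h. It was diluted to 5 × 10^5 cells/ml in MHB and tested by broth microdilution in 96-well plates (37°C, 24 h; MIC = lowest concentration with no visible growth). Cells from the half-MIC well were carried into the next round and the MIC was re-measured, repeating over 30 days.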

Data set [5] has as its system A. baumannii. Nature of the data set: Murine lung infection. It is filed as in vivo, BALB/c mice. To be noted: 40 mg/kg intravenously for three consecutive days.

Ends that are not written are not given here.

Regarding VTFVRLAGVASAVKTKAG [peptide 26], in data set [1], the antimicrobial activity result is “lacks antimicrobial activity”.

Take WFHFFQRGSYNGI [AMP-29]: the “concentration with hemolytic activity” value in data set [2] (10% rat RBC, 37°C, 1 h) turned out to be 50 µM. Further, the “concentration inducing hemolysis relative to MICs” value in data set [2] amounted to 4 fold. Further, in data set [3], the “concentration inducing cytotoxicity relative to MICs” value was above 32 fold and the cytotoxicity result is listed as “low cytotoxicity”.

Turning to WLGSKIKAAKMKVGMWGAVGLRHN [AMP-24], in data set [2], the “concentration inducing hemolysis relative to MICs” value is recorded as “at least 32 fold”. In data set [3], the “concentration inducing cytotoxicity relative to MICs” value is reported as “at least 32 fold” and the cytotoxicity entry is recorded as “low cytotoxicity”. For the same sequence, the “MIC after 30 passages of induced resistance” value in data set [4] was 12.5 µM. In data set [5], the “H&E staining of off-target tissues (heart, liver, kidney)” value is listed as “no obvious immune cell infiltrations were observed”.

On to GIWDMIRKVRTVIRKAKQIKTFINGKGVQ [AMP-11], for which, in data set [2] (in words, 10% rat RBC, 37°C, 1 h (Fig. 3A)), the hemolytic activity entry is “potent hemolytic activity”. In data set [3], the cytotoxicity result is given as “moderate cytotoxicity”.

For the origin of these results see article PMC11797553 (Science Advances, 2025).
